CaV13 FRET inh = Disruptors of the CACNA1D IQ motif to Ca2+-dependent inactivation inhibitor domain association, primary screening, Förster resonance energy transfer in intact living … | HEK cells, CFP/YFP FRET ICDI-IQ, plate reader, 10 min; percent FRET-ratio fall versus neutral wells | inhibition, % at 12.3 µM | 0.098% of 340,000 active | AID 743397;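 active means mean replicate inhibition of at least 30% and at least 1% of replicates passing that level; inconclusive means only one of the two criteria is met; inactive means neither criterion is met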;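 further: 0% = median of the neutral control wells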
Runt-SMMHC FRET = inhibitors of human RUNX1 Runt domain binding to CBFb-SMMHC. Cerulean-Runt/Venus-CBFb-SMMHC FRET ratio 530/480, 1 h. 0.74% of 220,000 active. inhibition, % at 20 µM. Q01196+Q13951;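 active means mean inhibition across duplicate retests at 20 µM reaching about 50%, limit read from the data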;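 further: 0% = DMSO wells and 100% = wells with excess untagged CBFb-SMMHC; inhibitors lower the FRET ratio by blocking Runt binding to CBFb-SMMHC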
Target sequence (Q01196 whole entry, looked up, the tested form may be a part): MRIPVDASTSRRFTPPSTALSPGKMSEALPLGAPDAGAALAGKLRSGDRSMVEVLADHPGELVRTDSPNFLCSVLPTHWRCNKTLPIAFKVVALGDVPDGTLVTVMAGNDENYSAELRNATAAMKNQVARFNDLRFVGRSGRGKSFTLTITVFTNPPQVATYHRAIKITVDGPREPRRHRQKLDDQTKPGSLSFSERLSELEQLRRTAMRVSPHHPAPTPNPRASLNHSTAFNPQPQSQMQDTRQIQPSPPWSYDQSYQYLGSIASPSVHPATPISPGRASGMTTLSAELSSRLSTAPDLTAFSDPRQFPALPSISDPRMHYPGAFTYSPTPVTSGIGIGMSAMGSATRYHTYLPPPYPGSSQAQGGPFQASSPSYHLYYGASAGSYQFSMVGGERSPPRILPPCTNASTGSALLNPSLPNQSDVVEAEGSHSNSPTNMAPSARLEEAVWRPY
Target sequence (Q13951 whole entry, looked up, the tested form may be a part): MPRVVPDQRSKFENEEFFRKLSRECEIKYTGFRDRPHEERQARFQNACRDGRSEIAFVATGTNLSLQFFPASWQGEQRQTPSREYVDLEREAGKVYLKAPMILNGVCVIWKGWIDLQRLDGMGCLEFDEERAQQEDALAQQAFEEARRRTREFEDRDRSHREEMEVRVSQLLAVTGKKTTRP
RanGTP-Impb inh = disruptors of Ran-importin-beta complex formation – biochemical, FRET, CFP-Ran, YFP-importin-beta, homogeneous, primary screen; inhibition, % (test concentration not listed); 1.1% of 300,000 active; cell-free CFP-Ran/YFP-importin-beta FRET ratio;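 active means more than half of the replicate wells show a fall in the fluorescence ratio signal beyond about 16%, limit read from the data, passing the limit was not always enough; inconclusive means exactly half of the replicate wells pass the set limit; inactive means fewer than half of replicates pass the limit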;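 further: 0% = DMSO wells and 100% = Ran loaded with GDP instead of GTP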
Runt-CBFb FRET = inhibitors of human RUNX1 Runt domain binding to CBFb. Q01196+Q13951. Cerulean-Runt/Venus-CBFb FRET ratio 530/480, 1 h. inhibition, % at 20 µM. 0.46% of 220,000 active;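 active means inhibition over about 50% at 20 µM in the single-dose screen, limit read from the data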;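 further: 0% = DMSO wells and 100% = excess unlabeled CBFb competitor control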
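Assay system: Cerulean-tagged RUNX1 Runt domain (FRET donor) fusion protein / Amount: 100 nM each of Venus-CBFb and Cerulean-Runt domain / Medium: Tris buffer pH 7.5 with salts and BSA / Also added: Venus-CBFb 100 nM / Schedule: 1 h complex formation plus 1 h compound treatment, room temperature / Signal: FRET fluorescence / Read-out: loss of energy transfer signal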
* hit, by the source's call; u = inconclusive; x = no result shown; + = active, no number. Rows were chosen to be rich in hits. Some 1.2% of all compounds tested hit in one or more screens of this group.

SMILES | CaV13 FRET inh | Runt-SMMHC FRET | RanGTP-Impb inh | Runt-CBFb FRET
Cc1cccn2c(=O)c(/C=C(\C#N)C(=O)NCc3ccco3)c(N3CCC(C(N)=O)CC3)nc12 | 24 | x | 3 | 71*
CCCCC(Sc1nc(N)c(NC(=O)c2ccc(OC)cc2)c(=O)[nH]1)C(=O)O (centres undefined) | -2 | 3 | -4 | 0
COc1ccc(-c2ccc(-c3noc(C4CCCCC4)n3)c(OC)n2)cc1 | x | 5 | 19* | 0
CCc1cc(=O)oc2c(CNCc3ccccc3F)c(O)c(Cl)cc12 | -1 | x | 36* | x
CCOCCCNC(=O)c1c(N)n(-c2ccc(S(N)(=O)=O)cc2)c2nc3ccccc3nc12 | x | 58* | u | 35
Cc1cccn2c(=O)c(/C=C(\C#N)C(=O)NCc3ccco3)c(N3CCCCC3)nc12 | -5 | 60* | 2 | 65*
O=C(O)CCCC(=O)N1CCN(c2nc(-c3ccccc3Cl)c3cc(Br)ccc3n2)CC1 | -6 | x | 35* | x
CC(=O)Nc1nn(C)c2nc3cc(C)ccc3cc12 | 0 | -8 | 9 | -2
C[C@H](CO)N1C[C@H](C)[C@H](CN(C)C(=O)Nc2ccc(F)cc2)OCc2cnnn2CCCC1=O | -11 | x | x | x
CC(=O)Nc1ccc(S(=O)(=O)Nc2nc3ccccc3nc2Sc2nncn2C)cc1 | -4 | 72* | 36* | 48
CC(C)[C@@H](NC(=O)OC(C)(C)C)c1cc(C(=O)c2c(-c3ccccc3)[nH]c3ccccc23)c(N)s1 | -9 | x | x | x
O=C(NNc1c2ccccc2nc2ccccc12)c1ccccc1O | -3 | 48 | x | 14
COc1ccccc1N1CCN(C2CCN(S(=O)(=O)c3ccc4ccccc4c3)CC2)CC1 | -5 | 0 | 3 | 1
CC(C)OC(=O)c1sc2nc(-c3ccccc3)ccc2c1N | 11 | 4 | 20* | -1
COC(=O)[C@H](Cc1ccccc1)N1Cc2ccccc2Oc2cc(Br)ccc2S1(=O)=O | -9 | x | x | x
CC(C)(C)OC(=O)N1CC=C2C(C#N)=C(N)C(C#N)(C#N)[C@H](c3cccnc3)[C@H]2C1 | -4 | 29 | 18* | 16
COc1ccc(CCNC2=C(Cl)C(=O)N(CCc3ccccc3)C2=O)cc1OC | -10 | 55* | -1 | -2
COc1ccccc1CCN1CCCC(CN(C)C(=O)CCC(N)=O)C1 (centres undefined) | -20 | x | 5 | x
CCc1cccc(N(C(=O)c2csnn2)C(C(=O)NC(C)(C)CC)c2ccccn2)c1 (centres undefined) | x | 1 | 2 | -1
C=CCn1c(=N)c(C(=O)NCCCOC)cc2c(=O)n3ccccc3nc21 | 14 | 82* | 175* | 9
CCOCCCn1c(=N)c(S(=O)(=O)c2ccc(C)cc2)cc2c(=O)n3cc(C)ccc3nc21 | 14 | x | 158* | x
O=C(/C=C/c1ccc2c(c1)OCO2)c1ccccn1 | -22 | -6 | 41* | 34
Cc1cc(CNC(=O)c2ccc3c(c2)OCO3)c2ccccc2n1 | 152* | 1 | u | 0
CC1(c2cccc(Br)c2)NC(=O)N(CC(=O)Nc2ccc(F)cc2)C1=O (centres undefined) | -2 | x | -2 | x
CCCN1C2CCCC1CC(NC(=S)Nc1ccc(OC)cc1)C2 (centres undefined) | 3 | 71* | 1 | 24
SMILES | CaV13 FRET inh | Runt-SMMHC FRET | RanGTP-Impb inh | Runt-CBFb FRET
CCCCn1nc(NC(=O)c2cccs2)c2cc3cc(OC)ccc3nc21 | 54* | 78* | 129* | 67*
O=C(Cn1ccc([N+](=O)[O-])n1)N1CCCCCC1 | 115* | 0 | -2 | 1
CCOC(=O)N1CCc2c(sc(NC(=O)c3ccc(S(=O)(=O)N4CCCC4)cc3)c2C#N)C1 | -25 | -19 | 4 | -12
COc1ccc(CN2c3ccccc3C(=O)CS2(=O)=O)cc1OC | -4 | x | x | x
CCCCCn1c(=NC(C)=O)c(C#N)cc2c(=O)n3ccccc3nc21 | -1 | 42 | 108* | 16
COc1ccc(-n2nc(C(=O)NCC3CCCO3)c3ccccc3c2=O)cc1 (centres undefined) | -7 | x | 5 | x
COc1ccc(C(=O)N2CCN(c3nc4cc(C)ccc4cc3C#N)CC2)c(OC)c1 | -4 | 10 | 3 | 8
CN1C(=O)C(c2ccccc2[N+](=O)[O-])C(=O)c2ccccc21 (centres undefined) | -5 | x | u | x
Cn1c(=O)nc2n(Cc3ccccc3)c3cccc(Cl)c3cc-2c1=O | -7 | 60* | 64* | 95*
Cc1ccnn1Cc1cc(C(=O)O)c2ccccc2n1 | -5 | 1 | -4 | 1
CCOC(=O)Cc1cnc(NC(=O)CSc2nc(C(C)C)cc(=O)[nH]2)s1 | -4 | x | u | x
C=CCOc1ccc2c3c(c(=O)oc2c1)CCCC3 | -3 | x | x | x
CCc1ccc(NC(=O)C(C)Sc2ccc(S(=O)(=O)N3CCN(C)CC3)cn2)cc1 (centres undefined) | -2 | x | x | x
Cn1c(C(=O)N2CCc3ccccc3C2)cc2c(=O)n3ccccc3nc21 | -5 | 79* | 1 | 21
O=c1oc2cc(O)ccc2c2c1CCCC2 | -4 | 108* | 10 | 48
O=S(=O)(Cc1ccccc1)N1CCN(Cc2ccc3c(c2)OCO3)CC1 | -5 | -2 | 159* | 1
CCCCCn1c(=NC(=O)c2cccnc2)c(C#N)cc2c(=O)n3cccc(C)c3nc21 | 0 | x | 144* | x
Cc1ccsc1C(=O)OCC(=O)NCc1cccs1 | -6 | x | x | x
CCc1cc2c(=O)c(-c3nc4ccccc4[nH]3)coc2c(CN2CCCCC2)c1O | -15 | 3 | -2 | -1
C[C@@H]1CN([C@H](C)CO)C(=O)CCCn2cc(nn2)CO[C@H]1CN(C)C(=O)Nc1cccc(F)c1 | -3 | x | x | x
CCN1/C(=C2\OC(=S)N(C)C2=O)Sc2ccccc21 | 0 | 64* | -4 | 14
Cc1cccc(NC(=O)CN2C(=O)S/C(=C\c3ccc(-c4cccc(C(=O)O)c4C)o3)C2=O)c1 | -9 | 54 | 41* | 31
COc1cccc(C(=O)Nc2cccc(NC(=O)c3cccs3)c2)c1 | -2 | x | 2 | x
O=C(COc1ccccc1)N=C1SC2CS(=O)(=O)CC2N1CCc1ccccc1 (centres undefined) | -17 | x | 1 | x

Bioassay records from PubChem BioAssay.
